# Measured values as given in ChEMBL document CHEMBL1921792, “Synthesis and anticonvulsant activity of trans- and cis-2-(2,6-dimethylphenoxy)-N-(2- or 4-hydroxycyclohexyl)acetamides and their amine analogs” (Bioorg Med Chem, 2011).
# How the values were obtained:
# Mus musculus [1] = assay: Neurotoxicity in mouse assessed as inability to maintain equilibrium on rotarod at 30 mg/kg, ip after 0.5 hrs by rotarod test; assay type: toxicity, organism-based; set-up: dose 30 mg/kg, route intraperitoneal; details: in vivo
# Summary of the method: (§1)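 Drug given ip to mice as a suspension in 0.5% methylcellulose. At the stated time after dosing, each mouse was placed on a 1 inch knurled rod turning at 6 rpm. Neurotoxicity = inability to stay balanced at least 1 min in each of three trials. Scored as animals toxic/animals tested in small groups.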
# Mus musculus [2] = assay: Neurotoxicity in mouse assessed as inability to maintain equilibrium on rotarod at 300 mg/kg, ip after 0.5 hrs by rotarod test; assay type: toxicity, organism-based; set-up: dose 300 mg/kg, route intraperitoneal; details: in vivo; summary of the method: as §1
# Mus musculus [3] = assay: Neurotoxicity in mouse assessed as inability to maintain equilibrium on rotarod at 30 mg/kg, ip after 4 hrs by rotarod test; assay type: toxicity, organism-based; set-up: dose 30 mg/kg, route intraperitoneal; details: in vivo; summary of the method: as §1
# Mus musculus [4] = assay: Neurotoxicity in mouse assessed as inability to maintain equilibrium on rotarod at 100 mg/kg, ip after 4 hrs by rotarod test; assay type: toxicity, organism-based; set-up: dose 100 mg/kg, route intraperitoneal; details: in vivo; summary of the method: as §1
# Mus musculus [5] = assay: Neurotoxicity in mouse assessed as inability to maintain equilibrium on rotarod at 300 mg/kg, ip after 4 hrs by rotarod test; assay type: toxicity, organism-based; set-up: dose 300 mg/kg, route intraperitoneal; details: in vivo; summary of the method: as §1
# [6] = Neurotoxicity in ip dosed mouse assessed as inability to maintain equilibrium on rotarod by rotarod test; assay type: toxicity, organism-based; details: in vivo
# Summary of the method: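 Mice dosed ip with a suspension in 0.5% methylcellulose, then placed on a 1 inch knurled plastic rod rotating at 6 rpm. Toxicity = failure to keep equilibrium for at least 1 min in each of three trials.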
# [7] = Neurotoxicity in po dosed rat assessed as neurological deficit […]; assay type: toxicity, organism-based; details: in vivo
# Summary of the method: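 Rats dosed orally with a suspension in 0.5% methylcellulose. Neurological deficit judged by ataxia and loss of placing response and muscle tone.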
# Mus musculus [8] = assay: Anticonvulsant activity in ip dosed mouse assessed as protection against maximal electric shock-induced seizures; assay type: functional; details: Mus musculus, ip; read-out: ED50
# Rattus norvegicus [9] = assay: Anticonvulsant activity in po dosed rat assessed as protection against maximal electric shock-induced seizures; assay type: functional
# Mus musculus [10] = species on record: Mus musculus; assay: Protective index, ratio of TD50 for neurotoxicity in mouse to ED50 for inhibition of maximal electroshock-induced seizures in mouse; assay type: functional
# Rattus norvegicus [11] = species on record: Rattus norvegicus; assay: Protective index, ratio of TD50 for neurotoxicity in rat to ED50 for inhibition of maximal electroshock-induced seizures in rat; assay type: functional
# Rattus norvegicus [12] = assay: Neurotoxicity in rat assessed as neurological deficit at 30 mg/kg, po after 0.25 hrs […]; assay type: toxicity, organism-based; set-up: dose 30 mg/kg, route oral; details: in vivo
# Summary of the method: (§2)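 Rats given the compound, suspended in 0.5% methylcellulose, by the stated route and dose. Neurological deficit was recorded at the listed times as ataxia and loss of placing response and muscle tone. Reported as number of rats showing toxicity/number tested.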
# Rattus norvegicus [13] = assay: Neurotoxicity in rat assessed as neurological deficit at 30 mg/kg, po after 0.5 hrs […]; assay type: toxicity, organism-based; set-up: dose 30 mg/kg, route oral; details: in vivo; summary of the method: as §2
# Rattus norvegicus [14] = assay: Neurotoxicity in rat assessed as neurological deficit at 30 mg/kg, po after 1 hr […]; assay type: toxicity, organism-based; set-up: dose 30 mg/kg, route oral; details: in vivo; summary of the method: as §2
# Rattus norvegicus [15] = assay: Neurotoxicity in rat assessed as neurological deficit at 30 mg/kg, po after 2 hrs […]; assay type: toxicity, organism-based; set-up: dose 30 mg/kg, route oral; details: in vivo; summary of the method: as §2
# Rattus norvegicus [16] = assay: Neurotoxicity in rat assessed as neurological deficit at 30 mg/kg, po after 4 hrs by rotarod test; assay type: toxicity, organism-based; set-up: dose 30 mg/kg, route oral; details: in vivo; summary of the method: as §2
# Rattus norvegicus [17] = assay: Neurotoxicity in rat assessed as neurological deficit at 62.5 mg/kg, po after 0.25 hrs; assay type: toxicity, organism-based; set-up: dose 62.5 mg/kg, route oral; details: in vivo
# Summary of the method: (§3)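 Rats dosed orally with test agent suspended in 0.5% methylcellulose and observed for up to 24 h (time-to-peak-effect design). Neurological deficit was scored as ataxia with loss of placing response and muscle tone. Two rats per dose per time point; results given as number toxic/number tested.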
# Rattus norvegicus [18] = assay: Neurotoxicity in rat assessed as neurological deficit at 62.5 mg/kg, po after 0.5 hrs; assay type: toxicity, organism-based; set-up: dose 62.5 mg/kg, route oral; details: in vivo; summary of the method: as §3
# Rattus norvegicus [19] = assay: Neurotoxicity in rat assessed as neurological deficit at 62.5 mg/kg, po after 1 hr; assay type: toxicity, organism-based; set-up: dose 62.5 mg/kg, route oral; details: in vivo; summary of the method: as §3
# Rattus norvegicus [20] = assay: Neurotoxicity in rat assessed as neurological deficit at 62.5 mg/kg, po after 2 hrs; assay type: toxicity, organism-based; set-up: dose 62.5 mg/kg, route oral; details: in vivo; summary of the method: as §3
# Rattus norvegicus [21] = assay: Neurotoxicity in rat assessed as neurological deficit at 62.5 mg/kg, po after 4 hrs; assay type: toxicity, organism-based; set-up: dose 62.5 mg/kg, route oral; details: in vivo; summary of the method: as §3
# Rattus norvegicus [22] = assay: Neurotoxicity in rat assessed as neurological deficit at 62.5 mg/kg, po after 6 hrs; assay type: toxicity, organism-based; set-up: dose 62.5 mg/kg, route oral; details: in vivo; summary of the method: as §3
# Rattus norvegicus [23] = assay: Neurotoxicity in rat assessed as neurological deficit at 62.5 mg/kg, po after 8 hrs; assay type: toxicity, organism-based; set-up: dose 62.5 mg/kg, route oral; details: in vivo; summary of the method: as §3
# Rattus norvegicus [24] = assay: Neurotoxicity in rat assessed as neurological deficit at 62.5 mg/kg, po after 24 hrs; assay type: toxicity, organism-based; set-up: dose 62.5 mg/kg, route oral; details: in vivo; summary of the method: as §3
# Rattus norvegicus [25] = assay: Neurotoxicity in rat assessed as neurological deficit at 125 mg/kg, po after 0.25 hrs; assay type: toxicity, organism-based; set-up: dose 125 mg/kg, route oral; details: in vivo; summary of the method: as §2
# Rattus norvegicus [26] = assay: Neurotoxicity in rat assessed as neurological deficit at 125 mg/kg, po after 0.5 hrs; assay type: toxicity, organism-based; set-up: dose 125 mg/kg, route oral; details: in vivo; summary of the method: as §2
# Rattus norvegicus [27] = assay: Neurotoxicity in rat assessed as neurological deficit at 125 mg/kg, po after 1 hr; assay type: toxicity, organism-based; set-up: dose 125 mg/kg, route oral; details: in vivo; summary of the method: as §2
smiles,measurement,setting,value
Cc1cccc(C)c1OCC(=O)NC1CCCCC1O.Cl (racemic; 1),Activity,Mus musculus [1],Non-toxic
same,Activity,Mus musculus [2],Toxic
same,Activity,Mus musculus [3],Non-toxic
same,Activity,Mus musculus [4],Non-toxic
same,Activity,Mus musculus [5],Non-toxic
same,TD50,[6],106 mg/kg
same,TD50,[7],> 500 mg/kg
same,ED50,Mus musculus [8],43 mg/kg
same,ED50,Rattus norvegicus [9],23.6 mg/kg
same,Ratio TD50/ED50,Mus musculus [10],2.475
same,Ratio TD50/ED50,Rattus norvegicus [11],>21.218
same,Activity,Rattus norvegicus [12],Non-toxic
same,Activity,Rattus norvegicus [13],Non-toxic
same,Activity,Rattus norvegicus [14],Non-toxic
same,Activity,Rattus norvegicus [15],Non-toxic
same,Activity,Rattus norvegicus [16],Non-toxic
same,Activity,Rattus norvegicus [17],Non-toxic
same,Activity,Rattus norvegicus [18],Non-toxic
same,Activity,Rattus norvegicus [19],Non-toxic
same,Activity,Rattus norvegicus [20],Non-toxic
same,Activity,Rattus norvegicus [21],Non-toxic
same,Activity,Rattus norvegicus [22],Non-toxic
same,Activity,Rattus norvegicus [23],Non-toxic
same,Activity,Rattus norvegicus [24],Non-toxic
same,Activity,Rattus norvegicus [25],Non-toxic
same,Activity,Rattus norvegicus [26],Non-toxic
same,Activity,Rattus norvegicus [27],Non-toxic
